From PubChem
Gli-Sufu antag: antagonists of Gli-Sufu signaling; AID 588413; 340,000 compounds, 0.74% hits; Sufu-KO-LIGHT fibroblasts, Gli luciferase reporter luminescence; inhibition, % at 5 µM;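 active = inhibition above about 55%, limit read from the data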
NR2E3 ag-1: NR2E3 (human) agonism. inhibition of corepressor binding, % at 4.78 µM. 320,000 compounds, 0.12% hits. GST-NR2E3/biotin-RetCOR TR-FRET, 1536-well;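 active = percent inhibition above the cutoff of mean plus 3 SD of all tested compounds, set per screening campaign, cut at about 20% in these data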
Target sequence (Q9Y5X4 whole entry, looked up): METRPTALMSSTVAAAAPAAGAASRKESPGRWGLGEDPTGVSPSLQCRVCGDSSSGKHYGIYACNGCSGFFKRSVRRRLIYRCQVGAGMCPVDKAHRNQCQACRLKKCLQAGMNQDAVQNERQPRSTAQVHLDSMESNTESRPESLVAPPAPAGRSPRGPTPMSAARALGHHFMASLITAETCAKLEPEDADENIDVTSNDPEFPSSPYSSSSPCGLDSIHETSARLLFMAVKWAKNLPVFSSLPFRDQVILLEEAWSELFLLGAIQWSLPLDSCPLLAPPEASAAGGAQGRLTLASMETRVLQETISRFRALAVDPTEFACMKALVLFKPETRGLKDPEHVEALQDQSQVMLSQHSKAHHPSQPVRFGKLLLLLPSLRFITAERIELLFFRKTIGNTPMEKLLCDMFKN
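Assay system: NR2E3–RetCOR corepressor complex. Quantity: 1.35 nM GST-NR2E3. Buffer or medium: pH 7.5 Tris-based buffer. Reagent: biotinylated RetCOR corepressor at 7 nM final. Schedule: 5 h at 4 °C. Detection: TR-FRET, emission read at 617 and 671 nm. Replicates: one well per compound, singlicate testing.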
GalR3 antagonist: human GalR3 antagonism; O60755; HEK293 GalR3-CNG cAMP membrane potential fluorescence; galR3 body fused to GalR1 C-terminus; inhibition, % at 3 µM; 360,000 compounds, 0.44% hits;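 active = inhibition above the screen-wide average plus 3 SD, cut at about 13% in these data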;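 also: forskolin and galanin both at EC90 stimulate the cells; cAMP rise reported by CNG channel membrane potential dye signal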
Target sequence (O60755 1-299 limits assumed): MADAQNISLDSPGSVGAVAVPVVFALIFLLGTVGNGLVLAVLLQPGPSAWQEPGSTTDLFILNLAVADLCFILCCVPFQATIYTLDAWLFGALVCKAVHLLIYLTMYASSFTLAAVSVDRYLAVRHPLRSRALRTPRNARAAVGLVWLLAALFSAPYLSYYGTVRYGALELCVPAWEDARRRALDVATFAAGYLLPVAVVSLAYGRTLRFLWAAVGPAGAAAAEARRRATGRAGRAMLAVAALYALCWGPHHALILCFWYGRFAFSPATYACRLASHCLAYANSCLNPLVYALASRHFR
697 NFkB inh: inhibitors of the PMA/ionomycin-induced NF-kB reporter in 697 B cells; 697 B-cell NF-kB luciferase reporter, 16 h; inhibition, % at 4 µM; 330,000 compounds, 0.33% hits; AID 435022; in the data active = inhibition above about 35%
NR2E3 ag-2: human photoreceptor-specific nuclear receptor agonism; 360,000 compounds, 0.35% hits; inhibition of corepressor binding, % at 3.98 µM; Q9Y5X4; CHO-S Gal4-NCOR/VP16-NR2E3 two-hybrid, luciferase; AID 602229;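 active = inhibition above the mean of all tested compounds plus 3 SD, cut at about 70% in these data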;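 also: higher means lower luciferase signal from less NR2E3 corepressor binding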
Jurkat NFkB inh: inhibitors of the PMA/ionomycin-induced NF-kB reporter in Jurkat cells | PMA/ionomycin-induced NF-kB luciferase reporter, luminescence | inhibition, % at 4 µM | 330,000 compounds, 0.53% hits | AID 435003; in the data active = inhibition above about 50%
GalR3 conf: confirmation of human galanin receptor 3 antagonists; shares compounds with GalR3 antagonist; HEK293 GalR3 CNG cAMP biosensor, membrane potential fluorescence; galR3 fused to GalR1 carboxy tail; challenged with forskolin and galanin at EC90; inhibition, % at 3 µM; 1,600 compounds, 59% hits; AID 652245;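 active = inhibition above the primary screen's cutoff, the mean inhibition of all screened compounds plus 3 SD, cut at about 13% in these data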
CNG parental: acts as nonspecific agonist in parental HEK-CNG cells; HEK293-CNG parental cells, cAMP membrane potential fluorescence; normalised: DMSO wells 0%, forskolin wells 100%; 1,600 compounds, 10% hits; activation, % at 3 µM; AID 652268; shares compounds with GalR3 antagonist; in the data active = activation above about 1.3%
Each line names hits and unclear results; the compound was inactive in the other large screens (follow-up assays come after a bar, where shown). Sampled rows, rich in hits. Any-hit rate of the full collection: about 1.8%.

COc1ccc(/C=N/NC(=O)c2c(C)n(C)c3ccc(OC)cc23)c(OC)c1	GalR3 antagonist 14 | GalR3 conf inactive | CNG parental inactive
CN(C)c1ccc(/C=N/NC(=O)CN(c2ccccc2Cl)S(C)(=O)=O)cc1Br	GalR3 antagonist 14 | GalR3 conf 18 | CNG parental inactive
CC(C)Oc1ccc(F)cc1-c1cc(C(=O)NCc2cccs2)[nH]n1	GalR3 antagonist 23 (no result: Gli-Sufu antag, NR2E3 ag-1, 697 NFkB inh, Jurkat NFkB inh) | GalR3 conf inactive | CNG parental inactive
CCOc1ccc2[nH]c(=O)c(CN(Cc3ccco3)C(CC)c3nnnn3Cc3ccccc3)cc2c1 (stereo not drawn)	GalR3 antagonist 24 | GalR3 conf inactive | CNG parental inactive
CCOc1ccc(NC(=S)NC(=O)c2c(Cl)cnn2CC)c([N+](=O)[O-])c1	GalR3 antagonist 14 | GalR3 conf inactive | CNG parental inactive
O=C(OC1CCOC1=O)c1ccc(N2CCCC2)c([N+](=O)[O-])c1 (stereo not drawn)	GalR3 antagonist 20 | GalR3 conf inactive | CNG parental inactive
C(=N\n1cnnc1)/c1ccc(OCc2ccccc2)cc1	none
Cc1cc(C(=O)CSc2nnc(-c3ccccc3)n2Cc2ccc3c(c2)OCO3)c(C)n1C	none
C=C(C)CNC(=S)N/N=C/c1ccco1	none
Cc1nnc(SCC(=O)Nc2cccc(S(=O)(=O)N(C)c3ccccc3)c2)s1	GalR3 antagonist 13 | GalR3 conf inactive | CNG parental inactive
Cc1ccc(-c2n[nH]c(=S)nc2-c2ccc(C)cc2)cc1	none (no result: 697 NFkB inh, Jurkat NFkB inh)
CCOc1ccc(NS(=O)(=O)c2cc(OC)ccc2OC)cc1	none
CCn1c(C)c(C(C)=O)c(N2CCN(c3ccccc3)CC2)nc1=S	GalR3 antagonist 42 | GalR3 conf inactive | CNG parental inactive
Cc1ccc(C2c3c(n[nH]c3C(C)C)C(=O)N2c2ccccc2)cc1 (stereo not drawn)	none (no result: Gli-Sufu antag, NR2E3 ag-1, 697 NFkB inh, NR2E3 ag-2, Jurkat NFkB inh)
C#CC(C)OC(=O)C(C)NC(=O)c1ccccc1 (stereo not drawn)	none (no result: GalR3 antagonist) | GalR3 conf 14 | CNG parental inactive
COCCCNC(=O)C[C@H]1C[C@@]2(C(=O)OC)C(=C[C@H](COCc3ccccc3)O[C@@H]2C)N(CCC2=CCCCC2)C1=O	none (no result: Gli-Sufu antag, NR2E3 ag-1, 697 NFkB inh, NR2E3 ag-2, Jurkat NFkB inh)
Cn1c(=O)[nH]c2c(Cl)nccc21	GalR3 antagonist 16 | GalR3 conf inactive | CNG parental inactive
CCC(C)N1CC(=O)N2C(c3ccc(OC)cc3OC)c3[nH]c4ccccc4c3C[C@H]2C1=O (stereo partly drawn)	none
COc1cc2c(cc1OC)-c1cc(N3CCCc4ccccc43)nc(=O)n1CC2	GalR3 antagonist 47 | GalR3 conf 60 | CNG parental inactive
COc1cc(C2NC(=O)NC(C)=C2C(=O)OCc2ccc(C)cc2)cc(OC)c1O (stereo not drawn)	GalR3 antagonist 15 | GalR3 conf 14 | CNG parental inactive
CN1C(c2ccccc2)CC(C)(O)CC1c1ccccc1 (stereo not drawn)	none (no result: Gli-Sufu antag, NR2E3 ag-1, 697 NFkB inh, NR2E3 ag-2, Jurkat NFkB inh)
Cc1csc(SCC(=O)Nc2nc3ccccc3s2)n1	none
C=CCN(CC=C)C(=O)COC(=O)c1ccc(Sc2ncn[nH]2)c([N+](=O)[O-])c1	GalR3 antagonist 13 | GalR3 conf inactive | CNG parental inactive
Cn1c(=O)c2c(nc(NCCc3ccccc3)n2Cc2ccc(F)cc2)n(C)c1=O	none
O=C(NNc1cc(C(F)(F)F)nc2ccccc12)Nc1cccc(Cl)c1	none
COc1ccc(CCNC(=O)C2CCCN(S(=O)(=O)c3ccccc3)C2)cc1 (stereo not drawn)	none
COc1cc2c(cc1OC)-c1cc(N3CCCCCC3)nc(=O)n1CC2	GalR3 antagonist 50 | GalR3 conf 14 | CNG parental inactive
CC1CC(=O)NN=C1c1ccc(N)c([N+](=O)[O-])c1 (stereo not drawn)	GalR3 antagonist 64 | GalR3 conf 73 | CNG parental inactive
CN(C)S(=O)(=O)c1ccc(N)c([N+](=O)[O-])c1	none (no result: NR2E3 ag-1, 697 NFkB inh, Jurkat NFkB inh)
COc1cccc2[nH]c(-c3ccccn3)nc12	none (no result: Gli-Sufu antag, NR2E3 ag-1, 697 NFkB inh, NR2E3 ag-2, Jurkat NFkB inh)
CN(Cc1ccc(Cl)c(Cl)c1)C(=O)c1ccccc1SCC(=O)N1CCCC1	none (no result: NR2E3 ag-1)
Cc1ccc(/C=N/Nc2cc(C)nc(NCc3ccccc3)n2)cc1	none
O=C1C2C3C=CC(C3)C2C(=O)N1c1ccc(-c2nc(-c3ccccc3)nc3ccccc23)cc1 (stereo not drawn)	none (no result: Gli-Sufu antag, NR2E3 ag-1, 697 NFkB inh, NR2E3 ag-2, Jurkat NFkB inh)
CCCc1ccc(O)c(N=Cc2cc(Br)cc(OCC)c2O)c1	GalR3 antagonist 16 | GalR3 conf inactive | CNG parental inactive
COCCOC(=O)c1c(NC(=O)CN2c3ccccc3CC2C)sc(C(N)=O)c1C (stereo not drawn)	GalR3 antagonist 17 | GalR3 conf inactive | CNG parental inactive
COc1ccc(CN(C)C(=O)c2ccc(OCC(=O)Nc3cccc(C(F)(F)F)c3)c(OC)c2)cc1	GalR3 antagonist 18 (no result: Gli-Sufu antag, NR2E3 ag-1, 697 NFkB inh, Jurkat NFkB inh) | GalR3 conf 85 | CNG parental inactive
CCOc1nc(C#N)nc(N2CCCCC2)n1	GalR3 antagonist 95 (no result: NR2E3 ag-1, 697 NFkB inh, Jurkat NFkB inh) | GalR3 conf 108 | CNG parental inactive
CCOCCCNS(=O)(=O)c1ccc(NC(=O)c2ccccc2)cc1	GalR3 antagonist 65 | GalR3 conf inactive | CNG parental inactive
COc1ccc(-c2cn[nH]c2-c2ccc(OCc3ccccc3)cc2O)cc1	none
O=C(CC(=O)NCc1ccccc1)NCc1ccccc1	none
O=S(=O)(Nc1nc2ccccc2nc1NCC1CCCO1)c1cc(Cl)ccc1Cl (stereo not drawn)	GalR3 antagonist 15 | GalR3 conf inactive | CNG parental inactive
Cc1cc(C(=O)NCc2cc(F)cc3c2OCOC3)nn1C	none
CC1CCCCN1CCCNC(=O)CN1C(=O)c2cccnc2Oc2ccc(Cl)cc21 (stereo not drawn)	GalR3 antagonist 14 | GalR3 conf 19 | CNG parental inactive
Cc1ccccc1-c1cc(C(=O)O)nn1CC1CC(c2cccc([N+](=O)[O-])c2)=NO1 (stereo not drawn)	GalR3 antagonist 18 | GalR3 conf inactive | CNG parental inactive
COc1ccc(S(=O)(=O)N2CCCC(C(=O)N3CCOCC3)C2)cc1Cl (stereo not drawn)	none
C=CCC1(CC=C)CCCN1C(=O)c1cc(COc2cccc(OC)c2)on1	none
COCCNC(=O)C1(C)CCCN(Cc2cc(-c3ccccc3)n(C)n2)C1 (stereo not drawn)	none (no result: Gli-Sufu antag, NR2E3 ag-1, 697 NFkB inh, Jurkat NFkB inh)
C=CCn1c(-c2ccc(S(=O)(=O)N3CCOCC3)cc2)csc1=Nc1ccccc1	none
